This passage reports Activity and minimal effective dose results from ChEMBL document CHEMBL2385051, “Facile synthesis of new imidazo[1,2-a]pyridines carrying 1,2,3-triazoles via click chemistry and their antiepileptic studies” (Bioorg Med Chem Lett, 2013).

Activity calls are given as the source filed them. The calls are words filed in the database; no cut-off is given here.

The subject of data set [1] is Mus musculus. Briefly: Neurotoxicity in NMRI mouse assessed as minimal motor impairment at 20 to 100 mg/kg, ip after 4 hrs by rotarod test. The arrangement: dose 20-100 mg/kg, route intraperitoneal. Particulars: in vivo. Format: toxicity, organism-based. In short, it runs like this:
(§1)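 Rotarod motor-impairment test in mice given 20, 40 and 100 mg/kg doses, read 0.5 and 4 h after administration. The value recorded is the minimal dose producing toxicity in more than 50% of mice.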
For orientation: The rotarod test checks motor coordination on a turning rod.

Data set [2] deals with Mus musculus. Description: Anticonvulsant activity in ip dosed NMRI mouse assessed as dose required to cause protection against subcutaneous pentylene tetrazole-induced seizure after 0.5 hrs. Format: functional. The following applies: read-out: MED. The procedure, abridged:
(§2)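 Mice received 20, 40 and 100 mg/kg test doses. Seizures were induced by electrical shock (MES) or PTZ injection (scPTZ) at 0.5 and 4 h after dosing. The value recorded is the minimal dose protecting more than 50% of mice against seizure.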

Data set [3] deals with Mus musculus. Briefly: Neurotoxicity in NMRI mouse assessed as minimal motor impairment at 20 to 100 mg/kg, ip after 0.5 hrs by rotarod test. Particulars: in vivo. On the set-up: dose 20-100 mg/kg, route intraperitoneal. In kind it is toxicity, organism-based. The procedure, abridged: as §1
For data set [4], the system named is Mus musculus. Description: Anticonvulsant activity in NMRI mouse assessed as protection against maximal electroshock-induced seizures at 20 to 100 mg/kg, ip after 0.5 hrs. Format: functional, organism-based. The procedure, abridged: as §2
In general terms: Protection in the maximal electroshock model is a classic sign of anticonvulsant action.

The test system of data set [5] is Mus musculus. Description: Anticonvulsant activity in NMRI mouse assessed as protection against maximal electroshock-induced seizures at 20 to 100 mg/kg, ip after 4 hrs. In kind it is functional, organism-based. The procedure, abridged: as §2
Data set [6] relates to Mus musculus. Briefly: Anticonvulsant activity in ip dosed NMRI mouse assessed as dose required to cause protection against subcutaneous pentylene tetrazole-induced seizure after 4 hrs. Particulars: read-out: MED. In kind it is functional. In short, it runs like this:
as §2

Data set [7] deals with Mus musculus. Briefly: Anticonvulsant activity in NMRI mouse assessed as protection against subcutaneous pentylene tetrazole-induced seizure at 20 to 100 mg/kg, ip after 0.5 hrs. Format: functional, organism-based. In short, it runs like this: as §2
Data set [8] has as its system Mus musculus. Description: Anticonvulsant activity in ip dosed NMRI mouse assessed as dose required to cause protection against maximal electroshock-induced seizures after 4 hrs. In kind it is functional. Particulars: read-out: MED. In short, it runs like this:
as §2

Take `Cc1ccc(-c2nc3ccc(Br)cn3c2/C=N/OCc2cn(Cc3ccc(C#N)cc3)nn2)cc1`: the Activity result with Mus musculus [1] and in the data set on Mus musculus [3] was “Non-toxic” in each case. The minimal effective dose in the data set with Mus musculus [2] and with Mus musculus [6] was 40 mg/kg throughout. Further, the outcome in the data set on Mus musculus [4] and in the data set with Mus musculus [5] was inactive.

For `Cc1cccn2c(/C=N/OCc3cn(Cc4ccc(C#N)cc4)nn3)c(-c3ccccc3)nc12`, the result with Mus musculus [7], in the data set with Mus musculus [4] and in the data set on Mus musculus [5] was inactive. Further, the Activity result in the data set on Mus musculus [1] and in the data set with Mus musculus [3] was “Non-toxic” throughout. The minimal effective dose in the data set on Mus musculus [6] turned out to be 40 mg/kg.

With `COc1ccc(Cn2cc(CO/N=C/c3c(-c4ccc(C)cc4)nc4c(C)cccn34)nn2)cc1`, the Activity result in the data set with Mus musculus [1] and with Mus musculus [3] was “Non-toxic” each time. The minimal effective dose with Mus musculus [2] was 40 mg/kg; in the data set on Mus musculus [8], 100 mg/kg; in the data set with Mus musculus [6], 100 mg/kg. Besides, in the data set on Mus musculus [4], the result was inactive.

Consider `COc1ccc(Cn2cc(CO/N=C/c3c(-c4ccc(C)cc4)nc4ccc(Br)cn34)nn2)cc1`, for which the outcome in the data set on Mus musculus [7], in the data set with Mus musculus [4] and in the data set with Mus musculus [5] was inactive. The Activity entry in the data set on Mus musculus [1] and in the data set on Mus musculus [3] was “Non-toxic” each time. Also, in the data set on Mus musculus [6], the minimal effective dose was 40 mg/kg.

Turning to `C#CCO/N=C/c1c(-c2ccc(F)cc2)nc2c(C)cccn12`, the outcome in the data set on Mus musculus [7], in the data set on Mus musculus [4] and in the data set with Mus musculus [5] was inactive. For the same compound, the Activity result in the data set with Mus musculus [1] and in the data set on Mus musculus [3] was “Non-toxic” each time. In the data set on Mus musculus [6], the minimal effective dose turned out to be 100 mg/kg.

As for `C#CCO/N=C/c1c(-c2ccccc2)nc2c(C)cccn12`, the result in the data set on Mus musculus [7], with Mus musculus [4] and in the data set on Mus musculus [5] was inactive. Also, the Activity result in the data set on Mus musculus [1] and in the data set on Mus musculus [3] was “Non-toxic” in each case. In addition, the minimal effective dose with Mus musculus [6] turned out to be 100 mg/kg.

Take `COc1ccc(Cn2cc(CO/N=C/c3c(-c4ccc(F)cc4)nc4c(C)cccn34)nn2)cc1`: the Activity entry in the data set on Mus musculus [1] and in the data set on Mus musculus [3] was “Non-toxic” each time. Besides, the minimal effective dose in the data set on Mus musculus [2] and with Mus musculus [6] was 40 mg/kg in each case. Also, the result with Mus musculus [4] and with Mus musculus [5] was inactive.

Regarding `COc1ccc(Cn2cc(CO/N=C/c3c(-c4ccccc4)nc4ccc(Br)cn34)nn2)cc1`, the result in the data set with Mus musculus [7], in the data set on Mus musculus [4] and with Mus musculus [5] was inactive. The Activity entry in the data set on Mus musculus [1] and in the data set with Mus musculus [3] was “Non-toxic” in each case. Further, the minimal effective dose in the data set on Mus musculus [6] worked out at 40 mg/kg.

On to `Cc1ccc(-c2nc3ccc(Br)cn3c2/C=N/O)cc1`, for which the Activity result in the data set with Mus musculus [1] and with Mus musculus [3] was “Non-toxic” in each case. Also, the minimal effective dose in the data set with Mus musculus [2] was 20 mg/kg; with Mus musculus [8], 100 mg/kg; in the data set with Mus musculus [6] it was 20 mg/kg. In addition, the result with Mus musculus [4] was inactive.

Consider `O/N=C/c1c(-c2ccc(F)cc2)nc2ccc(Br)cn12`, for which the Activity entry with Mus musculus [1] and in the data set on Mus musculus [3] was “Non-toxic” each time. Besides, the minimal effective dose in the data set on Mus musculus [2] and in the data set on Mus musculus [6] was 40 mg/kg in each case. The result with Mus musculus [4] and in the data set on Mus musculus [5] was inactive.

Consider `O=[N+]([O-])c1ccc(Cn2cc(CO/N=C/c3c(-c4ccccc4)nc4ccc(Br)cn34)nn2)cc1`, for which the Activity entry with Mus musculus [1] and with Mus musculus [3] was “Non-toxic” throughout. The values for the minimal effective dose in the data set with Mus musculus [2], in the data set with Mus musculus [8] and with Mus musculus [6] were 20 mg/kg, 40 mg/kg and 40 mg/kg, respectively. In addition, the outcome in the data set on Mus musculus [4] was inactive.

Turning to `Cc1ccc(Cn2cc(CO/N=C/c3c(-c4ccc(C)cc4)nc4ccc(Br)cn34)nn2)cc1`, the Activity entry in the data set on Mus musculus [1] and with Mus musculus [3] was “Non-toxic” each time. Besides, the minimal effective dose with Mus musculus [2] came to 40 mg/kg; in the data set on Mus musculus [6] it was 100 mg/kg. In addition, the result with Mus musculus [4] and in the data set on Mus musculus [5] was inactive.

For `Cc1ccc(-c2nc3c(C)cccn3c2/C=N/O)cc1`, the Activity entry in the data set on Mus musculus [1] and with Mus musculus [3] was “Non-toxic” in each case. Further, the minimal effective dose in the data set on Mus musculus [2] was determined as 20 mg/kg; with Mus musculus [8], 40 mg/kg; with Mus musculus [6], 40 mg/kg. The result in the data set with Mus musculus [4] was inactive.

On to `Cc1ccc(Cn2cc(CO/N=C/c3c(-c4ccc(F)cc4)nc4ccc(Br)cn34)nn2)cc1`, for which the outcome in the data set on Mus musculus [7], in the data set on Mus musculus [4] and in the data set on Mus musculus [5] was inactive. Also, the Activity result in the data set with Mus musculus [1] and in the data set on Mus musculus [3] was “Non-toxic” each time. Moreover, the minimal effective dose in the data set on Mus musculus [6] was 100 mg/kg.

Turning to `N#Cc1ccc(Cn2cc(CO/N=C/c3c(-c4ccccc4)nc4ccc(Br)cn34)nn2)cc1`, the Activity result in the data set on Mus musculus [1] and in the data set on Mus musculus [3] was “Non-toxic” each time. Also, the minimal effective dose in the data set with Mus musculus [2] is 20 mg/kg; in the data set with Mus musculus [8], 100 mg/kg; in the data set on Mus musculus [6], 20 mg/kg. Further, in the data set on Mus musculus [4], the outcome was inactive.

`COc1ccc(Cn2cc(CO/N=C/c3c(-c4ccccc4)nc4c(C)cccn34)nn2)cc1`: the Activity entry in the data set with Mus musculus [1] and in the data set with Mus musculus [3] was “Non-toxic” each time. For the same compound, the minimal effective dose in the data set on Mus musculus [2] was found to be 40 mg/kg; with Mus musculus [8], 40 mg/kg; with Mus musculus [6], 100 mg/kg. Moreover, the outcome with Mus musculus [4] was inactive.

Take `Cc1ccc(Cn2cc(CO/N=C/c3c(-c4ccc(F)cc4)nc4c(C)cccn34)nn2)cc1`: the outcome in the data set with Mus musculus [7], with Mus musculus [4] and in the data set with Mus musculus [5] was inactive. The Activity result in the data set on Mus musculus [1] and in the data set on Mus musculus [3] was “Non-toxic” in each case. The minimal effective dose in the data set with Mus musculus [6] was found to be 40 mg/kg.

Regarding `CN1C(=O)CN=C(c2ccccc2)c2cc(Cl)ccc21` [DIAZEPAM], the Activity entry with Mus musculus [1] and with Mus musculus [3] was “Non-toxic” throughout. Moreover, the minimal effective dose in the data set on Mus musculus [2] and in the data set on Mus musculus [6] was 20 mg/kg throughout.

For the compound `C#CCO/N=C/c1c(-c2ccc(C)cc2)nc2ccc(Br)cn12`, the Activity entry in the data set on Mus musculus [1] and in the data set on Mus musculus [3] was “Non-toxic” each time. Moreover, the results for the minimal effective dose in the data set on Mus musculus [2], with Mus musculus [8] and in the data set on Mus musculus [6] were 20 mg/kg, 20 mg/kg and 40 mg/kg, respectively. In addition, the outcome in the data set with Mus musculus [4] was inactive.

Take `Cc1cccn2c(/C=N/O)c(-c3ccc(F)cc3)nc12`: the outcome in the data set on Mus musculus [7], with Mus musculus [4] and in the data set on Mus musculus [5] was inactive. Also, the Activity result in the data set with Mus musculus [1] and in the data set with Mus musculus [3] was “Non-toxic” throughout. Further, in the data set with Mus musculus [6], the minimal effective dose turned out to be 40 mg/kg.
